Activity calls are given as the source filed them.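 How the source made its calls, unless noted: active means viability at or under a set limit in both replicates, limit being median viability minus 3 SD (cut at about 48% in these data, passing the limit was not always enough); inconclusive means at or under the limit in just one replicate; inactive means at or above the limit in both replicates.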
How the values were obtained:
[1] = reducers of endogenous Her2 protein level, primary screen, SKBR3 breast tumor cells, AlphaScreen, ATP viability (AID 461;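 active means Her2 level under about 52% in both replicate screens, with viability over 70% of control, limit read from the data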;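 on Her2 level: lower value means less Her2 protein in the cells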;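 on viability: percent of carrier control wells set as 100% viability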); conditions: 18-24 h, measured here: SKBR3 viability, ATP luminescence, at 10 µM
[2] = molecular target: Receptor tyrosine-protein kinase erbB-2 (Homo sapiens) (UniProt P04626); assay: as above; conditions: 18-24 h, at 10 µM, stronger effect = lower value
Sequence of Receptor tyrosine-protein kinase erbB-2 (Homo sapiens) (P04626 whole entry, looked up): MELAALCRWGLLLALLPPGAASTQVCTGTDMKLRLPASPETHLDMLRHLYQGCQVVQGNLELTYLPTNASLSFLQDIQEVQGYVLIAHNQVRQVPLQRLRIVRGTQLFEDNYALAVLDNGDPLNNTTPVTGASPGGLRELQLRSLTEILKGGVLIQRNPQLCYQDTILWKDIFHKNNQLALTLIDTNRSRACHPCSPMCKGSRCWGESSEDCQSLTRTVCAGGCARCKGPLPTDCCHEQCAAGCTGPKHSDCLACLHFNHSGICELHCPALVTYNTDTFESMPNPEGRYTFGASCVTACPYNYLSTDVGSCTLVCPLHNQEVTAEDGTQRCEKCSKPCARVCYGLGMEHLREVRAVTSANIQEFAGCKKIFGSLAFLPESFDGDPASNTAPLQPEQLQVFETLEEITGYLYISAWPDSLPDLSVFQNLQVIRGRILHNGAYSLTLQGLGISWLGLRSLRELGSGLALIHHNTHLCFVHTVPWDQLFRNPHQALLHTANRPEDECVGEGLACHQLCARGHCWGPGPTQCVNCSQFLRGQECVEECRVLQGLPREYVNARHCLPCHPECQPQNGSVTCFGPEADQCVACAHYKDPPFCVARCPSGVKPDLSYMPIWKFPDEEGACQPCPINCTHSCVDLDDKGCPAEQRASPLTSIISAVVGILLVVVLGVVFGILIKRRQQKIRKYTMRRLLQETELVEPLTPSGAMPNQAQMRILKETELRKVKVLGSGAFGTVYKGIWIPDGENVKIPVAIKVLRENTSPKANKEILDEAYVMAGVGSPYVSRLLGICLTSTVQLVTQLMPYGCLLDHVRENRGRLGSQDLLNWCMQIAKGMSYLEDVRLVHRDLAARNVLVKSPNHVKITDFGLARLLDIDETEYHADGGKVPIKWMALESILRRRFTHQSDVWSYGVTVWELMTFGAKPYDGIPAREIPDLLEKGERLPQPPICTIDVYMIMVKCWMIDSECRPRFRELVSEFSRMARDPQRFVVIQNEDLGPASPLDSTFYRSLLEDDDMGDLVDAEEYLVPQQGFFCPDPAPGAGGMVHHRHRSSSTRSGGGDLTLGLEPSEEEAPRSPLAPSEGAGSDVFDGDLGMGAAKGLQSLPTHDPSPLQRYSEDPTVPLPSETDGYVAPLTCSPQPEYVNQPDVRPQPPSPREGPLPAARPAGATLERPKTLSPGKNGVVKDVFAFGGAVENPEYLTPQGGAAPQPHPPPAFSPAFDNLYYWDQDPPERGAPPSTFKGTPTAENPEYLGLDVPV

[3] = SK-BR-3 cell growth inhibitors, pilot screen, 24 h, human (AID 572;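 active means viability at or below 10% of carrier control in both of two separate runs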;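 further: compound exposure lasted between 18 and 24 h rather than exactly 24 h; 100% = carrier-treated control wells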); conditions: SK-BR-3 viability, CellTiter-Glo luminescence, at 10 µM, stronger effect = lower value
[4] = HUVEC growth inhibition – cell-based, human, primary screen (AID 575;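 active means viability at or below 30% in both replicate assays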;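 further: 100% = median of untreated cell wells with 0.1% DMSO on each plate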); conditions: HUVEC proliferation, CellTiter-Glo luminescence, 72 h; at 10 µM; stronger effect = lower value
Method in brief: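 Material: primary human umbilical vein endothelial cells / Schedule: 72 h exposure, 37 °C, 5% CO2, 30 min RT equilibration / Signal: ATP-based CellTiter-Glo luminescent read / Read-out basis: percent of median DMSO-control luminescence / Control set: 32 DMSO-only cell-control wells (high), 32 MePR drug-control wells (low) per plate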

[5] = growth inhibitors of H69AR lung tumor, primary screen, human, duplicate replicates (AID 580); conditions: H69AR lung tumor cells viability, ATP luminescence, 72 h; at 10 µM; stronger effect = lower value;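 further: 100% = mean luminescence of untreated wells and 0% = no signal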
[6] = reversal of MRP1-mediated doxorubicin resistance, pilot screen, H69AR cells, doxorubicin co-treatment (AID 601;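 active means viability loss from added drug above about 55%, and viability with drug at most 40%, in both replicates, limit read from the data, passing the limit was not always enough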); conditions: CellTiter-Glo, 72 h, at 10 µM; for differential viability (reversal): stronger effect = higher value
[7] = 384-well plate pilot, post-Golgi transport modulator project, inhibition of yeast transport mutant growth (AID 636; in the data active means inhibition above about 31%); conditions: absorbance 615 nm, about 18 h, stronger effect = higher value
[8] = growth suppression of yeast trafficking mutant, preliminary HTS, modulators of trafficking downstream of Golgi apparatus project, 1536-format plate, OD 615 nm (AID 637; in the data active means inhibition above about 30%); conditions: yeast transport mutant growth, absorbance 615 nm, 18 h; stronger effect = higher value
[9] = H69AR cells + 2 uM doxorubicin, measured here: viability with 2 uM doxorubicin, stronger effect = lower value
[10] = H69AR cells, compound alone cytotoxicity

Compound | viability [1] [%] | Her2 level [2] | viability [3] | viability [4] | viability [5] | differential viability (reversal) ([6]; H69AR cells + 2 uM doxorubicin) | viability [6, 9] [%] | viability [6, 10] [%] | inhibition [7] | inhibition [8]
COc1cc(CC(=O)Nc2ncc(C)s2)cc(OC)c1OC | 109 | 96% (inactive) | 109% (inactive) | 90.8% (inactive) | 91.5% (inactive) | 2.69% (inactive) | 88.8 | 91.5 | -3.2% (inactive) | 5.74% (inactive)
CCNc1nc(N2CCCCC2)nc(-n2nnc(C(=O)OCC)c2C)n1 | 162 | 94% (inactive) | 162% (inactive) | 116% (inactive) | 95.7% (inactive) | 1.31% (inactive) | 94.3 | 95.7 | -6.45% (inactive) | 4.75% (inactive)
COc1ccccc1NC(=O)N1CCCC1C(=O)NC1CCCCC1 (stereo not given) | 104 | 91.5% (inactive) | 104% (inactive) | 101% (inactive) | 80.1% (inactive) | -4.57% (inactive) | 84.7 | 80.1 | -9.32% (inactive) | -2.5% (inactive)
C=CCSc1nc2c(c(=O)[nH]c(=O)n2C)n1C(C)C | 85.5 | 89% (inactive) | 85.5% (inactive) | 88.9% (inactive) | 106% (inactive) | 17.9% (inactive) | 88.2 | 106 | -2.63% (inactive) | -1.64% (inactive)
COc1ccccc1N1CC(O)=C(c2nc3ccccc3c(=O)[nH]2)C1=N | 116 | 72% (inactive) | 116% (inactive) | 102% (inactive) | 71.7% (inactive) | -13.9% (inactive) | 85.7 | 71.7 | -4.05% (inactive) | 1.59% (inactive)
COc1ccc(N2C(=O)CC(N3CCN(c4ccccc4F)CC3)C2=O)cc1 (stereo not given) | 88 | 98% (inactive) | 88% (inactive) | 91.1% (inactive) | 105% (inactive) | 2.14% (inactive) | 103 | 105 | -1.07% (inactive) | 2.26% (inactive)
N#CCCn1ccc(NC(=O)c2ccc(Cl)cc2)n1 | 79 | 87.5% (inactive) | 79% (inactive) | 102% (inactive) | 97% (inactive) | 8.88% (inactive) | 88.1 | 97 | -5.27% (inactive) | -0.66% (inactive)
COC(=O)Nc1ccc(S(=O)(=O)N(C)CC(F)(F)C(F)F)cc1 | 107 | 102% (inactive) | 107% (inactive) | 107% (inactive) | 93.1% (inactive) | -1.14% (inactive) | 94.2 | 93.1 | -6.05% (inactive) | 1.8% (inactive)
Cc1nnc(SCC(=O)N(C(C)C)C(C)C)nc1C | 75.5 | 88.5% (inactive) | 75.5% (inactive) | 95% (inactive) | 103% (inactive) | 10.3% (inactive) | 93.2 | 103 | -5.6% (inactive) | -1.31% (inactive)
CCOC(=O)c1[nH]c(C)c(C(=O)N(C)C)c1C | 110 | 88.5% (inactive) | 110% (inactive) | 103% (inactive) | 95.6% (inactive) | -0.97% (inactive) | 96.6 | 95.6 | -5.79% (inactive) | -7.3% (inactive)
COc1ccc(C(N)=O)cc1N | 77.5 | 116% (inactive) | 77.5% (inactive) | 105% (inactive) | 94.6% (inactive) | -1.72% (inactive) | 96.3 | 94.6 | 4.81% (inactive) | 18% (inactive)
COc1ccc(C2(CN(C(C)=O)C(C)=O)CCCC2)cc1OC | 89.5 | 93% (inactive) | 89.5% (inactive) | 114% (inactive) | 90.4% (inactive) | 1.69% (inactive) | 88.7 | 90.4 | -4.8% (inactive) | -4.92% (inactive)
CN(C(=O)COC(=O)C1CCN(S(=O)(=O)c2cccs2)CC1)C1CCS(=O)(=O)C1 (stereo not given) | 118 | 127% (inactive) | 118% (inactive) | 94.9% (inactive) | 99.8% (inactive) | 12.6% (inactive) | 87.2 | 99.8 | -4.4% (inactive) | -7.74% (inactive)
O=C1CCc2cc(S(=O)(=O)N3CCC(C(=O)NCc4ccccn4)CC3)ccc2N1 | 81 | 89% (inactive) | 81% (inactive) | 98% (inactive) | 96.7% (inactive) | 1.42% (inactive) | 95.3 | 96.7 | -0.4% (inactive) | 14.4% (inactive)
O=C(C1CCCN(S(=O)(=O)c2cccs2)C1)N1CCc2ccccc2C1 (stereo not given) | 83 | 75.5% (inactive) | 83% (inactive) | 83.4% (inactive) | 85.3% (inactive) | -6.37% (inactive) | 91.7 | 85.3 | -4% (inactive) | 3.28% (inactive)
COc1ccc(CCn2c(-c3ccco3)nc3nc4ccccc4nc32)cc1 | 108 | 110% (inactive) | 108% (inactive) | 62.8% (inactive) | 25.6% (active) | -29.9% (inactive) | 55.4 | 25.6 | -1.62% (inactive) | 1.31% (inactive)

Compound | viability [1] [%] | Her2 level [2] | viability [3] | viability [4] | viability [5] | differential viability (reversal) ([6]; H69AR cells + 2 uM doxorubicin) | viability [6, 9] [%] | viability [6, 10] [%] | inhibition [7] | inhibition [8]
O=C(Oc1cccc2cccnc12)c1cccc(-n2cnnn2)c1 | 104 | 82% (inactive) | 104% (inactive) | 60.3% (inactive) | 91.9% (inactive) | 15.1% (inactive) | 76.8 | 91.9 | -2.53% (inactive) | 5.97% (inactive)
CCOC(=O)CSc1ncnc2c1cnn2-c1ccc(C)cc1 | 103 | 88.5% (inactive) | 103% (inactive) | 75% (inactive) | 90.6% (inactive) | -0.755% (inactive) | 91.4 | 90.6 | -6.4% (inactive) | 0.33% (inactive)
CCN(CCCNC(=O)c1cn(CC)c2ccc(S(=O)(=O)N(C)C)cc2c1=O)c1cccc(C)c1 | 98 | 74.5% (inactive) | 98% (inactive) | 61.6% (inactive) | 80% (inactive) | 60.4% (active) | 19.6 | 80 | -2.8% (inactive) | 4.26% (inactive)
O=C(OCC(=O)N1CCCCCC1)c1cccs1 | 99 | 95.5% (inactive) | 99% (inactive) | 103% (inactive) | 106% (inactive) | 9.71% (inactive) | 96.7 | 106 | -0.67% (inactive) | 1.77% (inactive)
O=C(Nc1ccc(Cl)cc1)C1CC=CCC1C(=O)OCC(F)(F)C(F)F (stereo not given) | 93 | 92.5% (inactive) | 93% (inactive) | 103% (inactive) | 94.6% (inactive) | 7.29% (inactive) | 87.3 | 94.6 | -6.89% (inactive) | -3% (inactive)
O=S(c1ccsc1)c1ccsc1 | 116 | 87% (inactive) | 116% (inactive) | 104% (inactive) | 88.7% (inactive) | -4.55% (inactive) | 93.2 | 88.7 | 1.6% (inactive) | 1.29% (inactive)
COc1cccc(NC(=O)N2CCN(C(=O)C(Cc3ccc(OC)c(OC)c3)NC(C)=O)CC2)c1 (stereo not given) | 97 | 124% (inactive) | 97% (inactive) | 91.1% (inactive) | 90.7% (inactive) | 2.21% (inactive) | 88.5 | 90.7 | -4.62% (inactive) | -7.5% (inactive)
CCCCCC1CC(CC(C)C(=O)Nc2nncs2)C(=O)O1 (stereo not given) | 90.5 | 86.5% (inactive) | 90.5% (inactive) | 85.2% (inactive) | 93.3% (inactive) | 7.83% (inactive) | 85.4 | 93.3 | -5.6% (inactive) | -2.86% (inactive)
Cc1ccc(N2CCN(C(=S)c3ccc(N(C)C)cc3)CC2)cc1 | 89.5 | 82.5% (inactive) | 89.5% (inactive) | 91.8% (inactive) | 82.6% (inactive) | -9.83% (inactive) | 92.4 | 82.6 | -3.92% (inactive) | -6.19% (inactive)
Cc1ccc(S(=O)(=O)N(C)Cc2cc3ccccc3[nH]c2=O)cc1 | 114 | 86.5% (inactive) | 114% (inactive) | 111% (inactive) | 91.5% (inactive) | 3.6% (inactive) | 87.9 | 91.5 | 0.26% (inactive) | -6.91% (inactive)
CC(=O)c1coc2ccc(OCC(=O)O)cc12 | 104 | 90.5% (inactive) | 104% (inactive) | 105% (inactive) | 98% (inactive) | 5.29% (inactive) | 92.7 | 98 | -4% (inactive) | -4.26% (inactive)
COc1ccc(N2CCN(C(c3cccs3)c3nnnn3C3CCCC3)CC2)cc1 (stereo not given) | 90.5 | 95% (inactive) | 90.5% (inactive) | 69.3% (inactive) | 70% (inactive) | -17.6% (inactive) | 87.5 | 70 | -3.25% (inactive) | -5.87% (inactive)
CC(=O)Nc1ccc(NS(=O)(=O)C(F)(F)F)cc1 | 82.5 | 97% (inactive) | 82.5% (inactive) | 93.9% (inactive) | 92.6% (inactive) | -3.72% (inactive) | 96.3 | 92.6 | -2.34% (inactive) | 1.48% (inactive)
CCN(CC)S(=O)(=O)N1CCC(C(=O)NCC2COc3ccccc3O2)CC1 (stereo not given) | 94 | 114% (inactive) | 94% (inactive) | 109% (inactive) | 97.3% (inactive) | -9.32% (inactive) | 107 | 97.3 | -0.79% (inactive) | 3.65% (inactive)
Cc1cc(C)c(NC(=O)C2CSCCS2)c(C)c1 (stereo not given) | 90 | 79.5% (inactive) | 90% (inactive) | 99.7% (inactive) | 100% (inactive) | 14.1% (inactive) | 85.9 | 100 | -3.82% (inactive) | -7.17% (inactive)
COc1cccc(C(=O)CN2CCC(NC(=O)NC3CCCCC3)CC2)c1 | 92 | 101% (inactive) | 92% (inactive) | 102% (inactive) | 98.1% (inactive) | 6.55% (inactive) | 91.5 | 98.1 | -5.79% (inactive) | -2% (inactive)

Source: PubChem BioAssay
